Results published in the EternaBench riboswitch data.

Tested on: MS2 coat protein
Assay: apparent Kd, MS2 coat protein; higher = weaker binding; RNA-MaP array; FMN 200 µM where present
Method in brief: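 Each design was made on Illumina sequencing-chip clusters by stalled E. coli RNA polymerase and titrated with SNAP-549-labelled MS2 coat protein from 0.7 or 1.5 nM, doubling to 3 µM, in the absence and then the presence of constant ligand. The buffer was 100 mM Tris-HCl pH 7.5, 80 mM KCl, 4 mM MgCl2, BSA, DTT, yeast tRNA and Tween-20. The apparent Kd is the median of filtered per-cluster fits of binding curves, with green signal normalised to red-channel RNA signal and control-cluster median Fmax.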

[1] = designed as: OFF switch for flavin mononucleotide, no ligand
[2] = ligand present: flavin mononucleotide, designed as: OFF switch for flavin mononucleotide
[3] = designed as: ON switch for flavin mononucleotide, no ligand
[4] = ligand present: flavin mononucleotide, designed as: ON switch for flavin mononucleotide

Row | Sequence | apparent Kd [1] [nM] | apparent Kd [2] [nM] | apparent Kd [3] [nM] | apparent Kd [4] [nM]
1 | AAAAUGUAAGGAUAUGGCCGGGACCCAGGGUUUGGACCCGGCUAGAAGGUACAUGAGGAUCACCCAUGUAAGAA | 16.4 | 23 | – | –
2 | GUAAAGUGAGGAUAUGGUGAGUAGUGCCUGAGCGCUGCUCACCAGAAGGCACAUGAGGAUCACCCAUGUAUAGC | 14.7 | 27.1 | – | –
3 | CUGGUUGUCGAGGAUAUGUCCCGGCUCGCUGACGCAGAAGGCGACACAUGAGGAUCACCCAUGUCGGUUCGCGU | 20.1 | 21.8 | – | –
4 | AGAAACUACGAGAAGGACAUGUGGUCCUUCCAAAACAUGAGGAUCACCCAUGUAGGAUAUCGUAGUUUCAGGAUCGUGAGAUCA | 11.5 | 4.61 | – | –
5 | UAGAAGUCAGGAUAUGCUGCUCGUCACUUGCGUGAUGAGUAGCAGAAGGGACAUGAGGAUCACCCAUGUAAAGU | 52.5 | 91 | – | –
6 | UACAGCCGCAUCCCAUCGCUGGAAGAGGAUAUACAUCAUCGCGCACUCACAUGAGGAUCACCCAUGUAGAAGGCUUCCUGGCGG | 7.94 | 25.4 | – | –
7 | UAUUUACAUGAGGAUCACCCAUGUCAGGAUAUGUUUCUAUCGUCGAAAGAUGAUAUUUGCAGAAGGGACAAUAU | 36.1 | 72.5 | – | –
8 | AUGGCGACGUAGAAGGGUGACAUGAGGAUCACCCAUGUGCCGAUACUUCUCGAGAUGUGUCGGCCACAGGAUAUACGUACCAUC | – | – | 52.3 | 58.3
9 | UACAGCUUGACAGGAUAUACAUGUCAGCGAAAGCUGACUAUCUUAAUAACAUGAGGAUCACCCAUGUAGAAGGGUCGAGCUGUA | 16.8 | 26.6 | – | –
10 | GCUGCUAUCGCAGGAUAUUACAUGGGAAAUAAAACAUGAGGAUCACCCAUGUAAAAUAUCGUAAAUAAGAAGGGCGAUAGCAGC | – | – | 84.6 | 1180
11 | CACAAGAAAGUCGAAGGUUGAAGUAGAAGGUUUAUAACAUGACAUGAGGAUCACCCAUGUGCCAAGAAGGAUAUGCUUUAAUCG | 11.4 | 9.43 | – | –
12 | GGCUGCGUUGUGAAGGAUAUCCGCGUCUGGACAUGAGGAUCACCCAUGUAUGCUUGGAUCGUGCCGGAGAAGGUCACGGGUGAUU | – | – | 124 | 46
13 | CGAUAUAUGAAGGGCGAAAACGCACAUGAGGAUCACCCAUGUAGAAGGCGAUCCGCAACGCGGAUCGAGGAUAUAUAGUAUACA | 21.1 | 23 | – | –
14 | CGGAAACAAGGAUAUACAUGAGGAUCACCCAUGUCGCUAACUGCGCUCUUGUGAUCCGGUAGAAGGUGUGAAUA | 29.8 | 41 | – | –
15 | AGCUACGUUUCGUAGCAGUGUCAUCGAGAAGGCUCAAAUACAUGAGGAUCACCCAUGUUAACAUGGGAGGAUAUCGAUGAUACA | – | – | 63.6 | 7.86
16 | CAGUAAUUCGAAGGAUAUGGUUACAUGAGGAUCACCCAUGUAUGAUUUGUGAUCUUAAAAUUGAUCCAGAAGGUCGAAUUACUG | 206 | 330 | – | –
17 | UUUAAUUUAAUUAAGAUCACAUGAGGAUCACCCAUGUAUAUAUAGGAUAUCAGCUCGAAUAGAGCUGAGAAGGAUAUAUACAUA | 69.3 | 36.2 | – | –
18 | AGCUACGUUUCGUAGCAGCUAGGUGAGGAUAUUCAAUUUUUCACAUGAGGAUCACCCAUGUAUGUGAAGAAGGCGCCUAGAAAA | – | – | 12.3 | 4.98
19 | CAAAGGGAAGGAUAUACAUCAGGCGACCUGGUGGGCACCUAACAUGAGGAUCACCCAUGUAGAAGGUCCAGGGA | 22.4 | 14.9 | – | –
20 | GUGUACAGAGGAUAUGCACGAGUAGUUACGAAAGUAACUGCACAUGAGGAUCACCCAUGUAGAAGGCUGUACAC | 17.9 | 16.7 | – | –
21 | CCCUCACAUGAGGAUCACCCAUGUCAGGAUAUCUAGUCAGACAGUAUAGCACUGCUGAAGAGAAGGGACGUAAA | 16.4 | 20 | – | –
22 | GGAUGACAAAGUCAUCCAAUACGAACAUGAGGAUCACCCAUGUAGGAUAUGCUUCUCAAAGAGAAGCAGAAGGACAUGUGUCUU | 28.7 | 158 | – | –
23 | UACAUUAACAUGAGGAUCACCCAUGUUGGCCAGUCUCACACCAGAAGGCACGUAGAGCACAACAGUGAGGAUAUGGGUGACAUA | – | – | 218 | 98.7
24 | GUGGUUGUCGUAGGAUAUGUAGGAUAUUCCUACAUGAGGAUCACCCAUGUUCGCAUGGAAGAAGGACGGAAGGACGAUGACCAC | – | – | 156 | 129
25 | UGGGACGUGGGAGGAUAUCGGCCUGUAACAGUACGAGAAGGCCCAGUCCAAUAACAGACGGACAUGAGGAUCACCCAUGUCUCA | – | – | 43.2 | 14.3
26 | UGUGUGUGGGCAGGAUAUGCAUGAAUAUGUAUGAUGUAGUGUGAUGUAACAUGAGGAUCACCCAUGUAGAAGGGCCGGUGUAUG | 94.5 | 122 | – | –
27 | AACCGCGACCGGCCUGGCACGCCGAGAAGGGUACGUGACCUGCUUUACAUGAGGAUCACCCAUGUACAGGAUAUCGGAUAGCCG | – | 7.28 | – | –
28 | CCGAAACCUCAGAAGGACCACAUGAGGAUCACCCAUGUCAAGCAAAACGGUAGGAUAUGAGGGAAAAGUCAAUAUACCCGACAG | – | – | 11.3 | 4.9

Row | Sequence | apparent Kd [1] [nM] | apparent Kd [2] [nM] | apparent Kd [3] [nM] | apparent Kd [4] [nM]
29 | UACAUCAAUGAAGGAUAUCGAUAUCCAACAUGAGGAUCACCCAUGUUGAGGAUCACCCAUGUAAAUGAGAAGGUUAACAUAACU | – | – | 94.9 | 83.3
30 | UGCACCAACGAGAAGGCACAGAUCCAGCUCUUGACAUGAGGAUCACCCAUGUGAGGAUAUCGUAGGUGCGAAUUGGGACAAUCU | 11 | 98.2 | – | –
31 | AUUAUGUUAGGAUAUGCUUAUGGUGGAUAGUCCAAUAUGAUGCAGAAGGGACAUGAGGAUCACCCAUGUACUGA | 24.9 | 27.3 | – | –
32 | CACUGCAUGUAAGGAUAUCGACUGGAUAACAGUCGAGAAGGUACAUGAGGAUCACCCAUGUAAAUAAUAAUAAAUAAAGCAGUG | 15.1 | 25.1 | – | –
33 | GUGUAUCGCCUCGAGGAUAUCCUGUCAUGCACAUGAGGAUCACCCAUGUAAGAGCGAGUUUUUUGGGAGAAGGCGAGUUCUCGGU | – | – | 90.3 | 30.4
34 | CCCUCACAUGAGGAUCACCCAUGUCAGGAUAUCUAGUCAGACAGUGUAGCACUGCUGAAGAGAAGGGACGUAAA | 16.9 | 19.4 | – | –
35 | CCAUAAAAGAUCCAAUUUUACAACAUGAGGAUCACCCAUGUGCAGGAUAUCGUGAAAGUAAAAUACGAGAAGGGCAAGAACUGC | 265 | 246 | – | –
36 | UGUCGGAUGUAGAAGGGUAGUACAUGAGGAUCACCCAUGUUAACAUGGAAUACAGGAUAUGCGUAUAGUUUUUAUUAAAUUAUA | 108 | 44.3 | – | –
37 | GCACAUGAGGAUCACCCAUGUGGUCCAGAAGGCCAGAGGACUUGCUUUUAGCAAGUCCUUCAAAUGGAGGAUAUGGAGGGUUCU | – | – | 237 | 42
38 | ACGCCUCCUGUCAGGAUAUGCAUCGGGCUUCCGCAGCAGAAGGGACAUGAGGAUCACCCAUGUCAAAUAAAAUC | 17.6 | 58.3 | – | –
39 | AGAAAGUCAGGAUAUCAGAAUAAGUCGAAAACGACUAGUAAUGAGAAGGGACAUGAGGAUCACCCAUGUAAGAA | 30.6 | 37.4 | – | –
40 | AUAUGAGAAGCAGGAUAUGUGAAAAAAAAACAUACAGAAGGGUUUAUGGGACAACAUGAGGAUCACCCAUGUUCUCUGUGAUGA | – | – | 65.2 | 71
41 | AAAAAACAUGAGGAUCACCCAUGUGAGGAUAUGCAAAAAAAAAAAAAAAAAUAAAAAAGCAGAAGGCACAAAAA | 63.4 | 86.2 | – | –
42 | UAAGUUGAGGAGAAGGGAGCACAUGAGGAUCACCCAUGUGGUUCUUUGUGCUCAGGAUAUCCAUGGAGCUCCGUCGCGUUCCAG | 103 | 19.1 | – | –
43 | GGCUAGUCAGGAUAUACGAACAUGUCAAAAGACGUGAAGGGACAUGAGGAUCACCCAUGUAGAAGGGACUAGCC | 22.8 | 182 | – | –
44 | ACAUUGUUAGGAUAUGCUGCUCGUCACUUGCGUGAUGAGUAGCAGAAGGAACAUGAGGAUCACCCAUGUAAAAA | 33.1 | 44.3 | – | –
45 | UUGGACAUCGUAGGAUAUGUAGGAUAUUCCUACAUGAGGAUCACCCAUGUUGACAUGGAAGAAGGACAGAAGGACGAUGUCCAU | – | – | 207 | 4.12
46 | AUAAUUUUAUAAUUCUAUAUAUUCAGAAGGCAUAACAUGAGGAUCACCCAUGUAAAUUAAUGUUAUGAGGAUAUGAUUCGGUUA | 13.9 | 67.3 | – | –
47 | GAGAAGUCAGGAUAUCCAUGGCGGCACUUGCGUGGUGGCGUGGAGAAGGGACAUGAGGAUCACCCAUGUAAAGA | 52.7 | 36.8 | – | –
48 | UUGCACGUCGUAGGAUAUGUAGGAUAUUCCUACAUGAGGAUCACCCAUGUUGACAUGGAAGAAGGACAGAAGGACGAUGUCCAU | – | – | 686 | 10.9
49 | GAUAGGACAGAGAAGGACGUGGCUAGAGAUACUAGCAUAAAGGUCCAAACAUGAGGAUCACCCAUGUAGGAUAUCUGUCCUAUC | 6.59 | 8.89 | – | –
50 | GCAGCGCCUGACAUGAGGAUCACCCAUGUUCCAUUGUUGAGUCAGGAUAUAGUCUAGAAACUAGACUAGAAGGGAUAUGCUGCU | – | – | 70.2 | 50.8
51 | ACUAUACGAGGAUAUACUGUCAGUACUCAGAGGUUAAUGUGACAUGAGGAUCACCCAUGUAGAAGGCGUUUACU | 28.9 | 31.3 | – | –
52 | AUAUGAUAGAUAGGAUAUACUAUGGUUGAAGAAGUAGAAGGAUCAAUAGGGAAAUGUACAUGAGGAUCACCCAUGUUAUGGAUU | – | – | 29.7 | 26.9
53 | UGGUACUAGGAAGGAUAUGGGAAGAUACAUGAGGAUCACCCAUGUUUAAGAAUGCCGAGAGGCAACUAGAAGGCCCUAGUACCU | – | – | 596 | 135
54 | AAGUCUGGACGAGGAUAUCAGUUGUAUCUAGAUUCAACAUGAGGAUCACCCAUGUUGCAAUAGGGUGAGAAGGCGUUUGGGCAA | – | – | 79.9 | 21.2
55 | GUAAUAAAGAUCCAAUUAUACUACAUGAGGAUCACCCAUGUGCAGGAUAUCGAGAGUUUAUAAUUCGAGAAGGGCAAAUUCAUU | 73 | 159 | – | –
